Here are results for two compounds from PMC5481844 (Biomedical chromatography : BMC, 2015).

Like-named read-outs stand apart in the source and are kept apart here.

For data set [1] the following is noted: acid hydrolysis also observed; ref Stariat et al., 2009; cited from earlier work.
The nature of data set [2]: stability in different solvents. It is filed as physicochemical. Summed up: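 Remaining amount was quantified by LC-MS/MS: C18 gradient with 0.1% formic acid, positive ESI, SRM m/z 235.2/178.0, 2-amino-6-bromobenzothiazole internal standard.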
Data set [3] is described as follows: stability in plasma. The data set is classed as in vitro ADME, human. The following applies: for Measured concentration: n = 3. An outline of the steps: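 Human plasma was spiked at 100 and 500 ng/mL and kept at room temperature or on ice for up to 24 h; percent remaining was taken versus freshly prepared samples. For quantitation, 50 µL plasma plus internal standard and EDTA underwent acetonitrile precipitation and centrifugation, then LC-MS/MS in SRM mode. Calibration spanned 3.9–500 ng/mL, fitted with 1/concentration weighting.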

For data set [4], the system named is human plasma proteins. Put plainly: plasma binding by ultrafiltration. It is filed as in vitro ADME. Summed up: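 Pooled human plasma was spiked with test compound in DMSO to a final 500 ng/mL; preliminary runs also used 31.25 and 3.9 ng/mL. After 1 h at 37 °C, plasma was ultrafiltered (30 kDa cutoff, 20 min, 13,000 g). Total plasma and ultrafiltrate levels were measured by LC-MS/MS. %bound = 100×(Ctotal−Cfree)/Ctotal, corrected for membrane adsorption via recovery from water. n = 3.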

For data set [5], the system named is human plasma proteins. In words: plasma binding by ultracentrifugation. It is filed as in vitro ADME. The following applies: 500 ng/mL, n = 3. Summed up:
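Pooled human plasma was spiked with test compound in DMSO (final 500 ng/mL) and incubated 1 h at 37 °C. It was then spun at 50,000 rpm in a fixed-angle rotor for 10 h at 20 °C. The supernatant gave free and whole plasma gave total concentration, both by LC-MS/MS. %bound = 100×(Ctotal−Cfree)/Ctotal. n = 3.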

Data set [6] concerns the target human serum albumin (Homo sapiens, UniProt P02768). In words: binding to human serum albumin solution by ultrafiltration. The following applies: human serum albumin (4%) in PBS, 500 ng/mL, n = 3. It is filed as in vitro ADME. An outline of the steps: (§1)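 Test compound was spiked to a final 500 ng/mL into 4% human serum albumin or 0.1% human α1-acid glycoprotein in PBS. Samples were incubated 1 h at 37 °C, then ultrafiltered through a 30 kDa cutoff device for 20 min at 13,000 g. Total and filtrate concentrations were measured by LC-MS/MS. %bound = 100×(Ctotal−Cfree)/Ctotal, with the filtrate corrected for membrane adsorption using recovery from water. n = 3.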

Data set [7] relates to human α1-acid glycoprotein. In words: binding to human α1-acid glycoprotein solution by ultrafiltration. The data set is classed as in vitro ADME. The conditions noted are these: human α1-acid glycoprotein (0.1%) in PBS, 500 ng/mL, n = 3. Summed up: as §1
Where [8] appears, read: human plasma, long term (30 days at −80 °C), nominal 3.9 ng/mL.
[9] abbreviates: human plasma, long term (30 days at −80 °C), nominal 31.3 ng/mL.
Setting [10] is: human plasma, long term (30 days at −80 °C), nominal 500.0 ng/mL.
Where [11] appears, read: human plasma, short-term (2 h on ice), nominal 31.3 ng/mL.
Setting [12] is: human plasma, short-term (2 h on ice), nominal 500.0 ng/mL.
[13] abbreviates: human plasma, three freeze–thaw cycles, nominal 3.9 ng/mL.
Where [14] appears, read: human plasma, three freeze–thaw cycles, nominal 500.0 ng/mL.
The mark [15] stands for this setting: processed human plasma samples, autosampler for 24 h, nominal 3.9 ng/mL.
The mark [16] stands for this setting: processed human plasma samples, autosampler for 24 h, nominal 31.3 ng/mL.
Setting [17] is: processed human plasma samples, autosampler for 24 h, nominal 500.0 ng/mL.

human serum albumin, sequence (P02768 25-609): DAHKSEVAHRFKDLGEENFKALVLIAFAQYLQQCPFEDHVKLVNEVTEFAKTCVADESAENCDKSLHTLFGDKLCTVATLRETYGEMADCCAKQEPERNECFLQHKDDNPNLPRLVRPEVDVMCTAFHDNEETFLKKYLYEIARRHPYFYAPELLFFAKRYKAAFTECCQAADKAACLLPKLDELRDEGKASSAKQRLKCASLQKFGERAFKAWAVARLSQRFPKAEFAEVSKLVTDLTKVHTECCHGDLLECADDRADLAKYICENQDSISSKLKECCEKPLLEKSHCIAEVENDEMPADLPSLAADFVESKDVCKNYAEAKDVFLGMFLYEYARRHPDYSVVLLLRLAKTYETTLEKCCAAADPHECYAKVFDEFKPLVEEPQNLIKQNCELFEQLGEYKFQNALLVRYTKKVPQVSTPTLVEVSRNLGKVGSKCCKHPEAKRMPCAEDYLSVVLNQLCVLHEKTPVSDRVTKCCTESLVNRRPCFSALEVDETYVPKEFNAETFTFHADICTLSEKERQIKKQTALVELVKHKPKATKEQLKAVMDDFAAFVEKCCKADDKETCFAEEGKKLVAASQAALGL

On to `CN(C)C(=S)NN=C(c1ccccn1)c1ccccn1` [Dp44mT, di-2-pyridylketone-4,4-dimethyl-3-thiosemicarbazone], for which the “stability in acidic buffer” value in data set [1] was “also observed”.

Regarding `CC(=NNC(=S)N1CCC1)c1ccccn1` [ZMC1, azetidinecarbothioic acid, [1-(2-pyridinyl)ethylidene] hydrazide], the “stability in acidic buffer” value in data set [2] (0.1 M HCl, 500 ng/mL, hydrolysis of thiosemicarbazone bond) is reported as “quickly degraded”. In addition, the “stability in PBS” value in data set [2] (PBS pH 7.2, 500 ng/mL, 24 h at 4 °C, 37 °C and room temperature) is “stable without degradation”. Also, the “stability in solvent acetonitrile” value in data set [2] (acetonitrile–water 80:20 v/v, 500 ng/mL, 24 h at 4 °C, 37 °C and room temperature) is recorded as “stable without degradation”. The “stability in neutral buffer” value in data set [2] (preliminary stability studies) was “good stability”. In data set [3] (100 ng/mL, room temperature, over 24 h, vs freshly prepared samples), this compound returned a degraded in plasma greater than 40%. In addition, the stability in plasma entry in data set [3] (500 ng/mL, room temperature, up to 24 h) was “stable”. Also, the Bias in data set [3] (setting [8]) is reported as −0.01%; in data set [3] (setting [9]), −2.9%; in data set [3] (setting [10]), 3.2%; in data set [3] (human plasma, short-term (2 h on ice), nominal 3.9 ng/mL), −0.4%; in data set [3] (setting [11]), −7.0%; in data set [3] (setting [12]), −1.3%. The Bias in data set [3] (setting [13]) is 4.8%; in data set [3] (human plasma, three freeze–thaw cycles, nominal 31.3 ng/mL) it was −10.4%; in data set [3] (setting [14]), 10.6%; in data set [3] (setting [15]) it was 4.0%; in data set [3] (setting [16]), 13.0%; in data set [3] (setting [17]), 10.0%. Besides, the Measured concentration in data set [3] (setting [8]) was 3.9 ng/mL; in data set [3] (setting [9]) it was 30.3 ng/mL; in data set [3] (setting [10]) it was 516.4 ng/mL; in data set [3] (setting [11]), 29.0 ng/mL; in data set [3] (setting [12]), 493.9 ng/mL; in data set [3] (setting [13]) it was 4.1 ng/mL. The Measured concentration in data set [3] (setting [14]) was 553.1 ng/mL; in data set [3] (setting [15]) it was 4.1 ng/mL; in data set [3] (setting [16]) it was 35.4 ng/mL; in data set [3] (setting [17]), 550.7 ng/mL. The “stability of plasma samples under storage conditions” value in data set [3] (−80 °C for 1 month, 4 °C for 2 h, three freeze–thaw cycles, 24 h in autosampler) is listed as “stable”. Besides, the “Percentage of bound drug by ultrafiltration” value in data set [4] (human plasma, 500 ng/mL, n = 3) was 98.8; in data set [6], 98.4; in data set [7], 34.9. For the same compound, in data set [4] (plasma spiked at 31.25 and 3.9 ng/mL), the “concentration of free ZMC1 in ultrafiltrate or ultracentrifugation supernatant” value is reported as “below the detection limit”. Further, the “Percentage of bound drug by ultracentifugation” value in data set [5] is listed as 97.5.
